The test has as its target T1, Nitric oxide synthase, inducible (Mus musculus, UniProt P29477).
T1 sequence (P29477 whole entry): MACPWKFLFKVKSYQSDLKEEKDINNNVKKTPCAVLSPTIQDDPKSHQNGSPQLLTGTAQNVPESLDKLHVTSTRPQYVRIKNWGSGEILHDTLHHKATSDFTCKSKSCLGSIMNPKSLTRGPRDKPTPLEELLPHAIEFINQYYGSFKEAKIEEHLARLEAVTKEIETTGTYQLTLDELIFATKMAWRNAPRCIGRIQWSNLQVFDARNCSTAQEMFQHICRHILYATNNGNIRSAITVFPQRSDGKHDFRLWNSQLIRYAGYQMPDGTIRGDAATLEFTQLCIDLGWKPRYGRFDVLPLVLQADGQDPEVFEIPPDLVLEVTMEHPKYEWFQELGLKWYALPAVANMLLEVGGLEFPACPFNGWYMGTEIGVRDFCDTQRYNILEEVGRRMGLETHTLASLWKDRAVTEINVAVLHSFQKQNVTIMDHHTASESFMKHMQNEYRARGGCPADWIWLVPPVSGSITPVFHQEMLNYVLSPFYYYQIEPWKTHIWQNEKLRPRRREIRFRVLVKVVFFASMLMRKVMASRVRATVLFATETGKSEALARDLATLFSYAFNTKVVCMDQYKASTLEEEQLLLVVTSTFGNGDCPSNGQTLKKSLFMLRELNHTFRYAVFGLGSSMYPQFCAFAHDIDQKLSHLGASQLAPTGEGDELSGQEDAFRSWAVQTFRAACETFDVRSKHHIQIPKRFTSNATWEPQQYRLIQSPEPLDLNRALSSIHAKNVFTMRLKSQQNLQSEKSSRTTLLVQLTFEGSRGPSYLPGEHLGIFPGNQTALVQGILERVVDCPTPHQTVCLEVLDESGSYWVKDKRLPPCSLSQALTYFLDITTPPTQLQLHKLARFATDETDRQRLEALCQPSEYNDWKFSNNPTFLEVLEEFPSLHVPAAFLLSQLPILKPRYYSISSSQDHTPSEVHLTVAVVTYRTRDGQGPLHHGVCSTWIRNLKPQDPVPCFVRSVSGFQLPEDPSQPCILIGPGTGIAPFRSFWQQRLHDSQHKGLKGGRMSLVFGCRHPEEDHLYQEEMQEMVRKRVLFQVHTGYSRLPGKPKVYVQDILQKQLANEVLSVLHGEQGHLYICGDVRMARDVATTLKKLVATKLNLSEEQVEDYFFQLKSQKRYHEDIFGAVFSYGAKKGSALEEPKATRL
Kind of test: Inhibition of inducible NOS mediated nitric oxide production in LPS-activated Kunming mouse macrophages. The method, boiled down:
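Peritoneal exudate cells from female Kunming mice (18–22 g), elicited 2 d earlier by ip 3% starch (1 mL). Cells (10^6/well) precultured 4 h at 37 °C in DMEM with 5% FCS, then washed to keep the adherent macrophages (>95% by Giemsa). Stimulated with LPS 10 µg/mL plus graded compound for 20 h. Nitrite/nitrate measured after nitrate reductase conversion, read colorimetrically. Inhibition % calculated, IC50 read graphically. L-NNA positive control.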
For orientation: IC50 means the concentration at which inhibition is half-maximal. A higher IC50 goes with a need for much substance. Regarding `N=C(NCCCCCC(=O)N[C@@H]1CN[C@H](C(=O)Nc2cc(Cl)cc(Cl)c2)C1)N[N+](=O)[O-]`, the IC50 was 87.3 µM. That is a double-digit micromolar value.
For the compound `N=C(NCCCCCC(=O)N[C@@H]1CN[C@H](C(=O)NC2CCCCC2)C1)N[N+](=O)[O-]`, the IC50 is 7.37 µM.
In the case of `N=C(NCCCCCC(=O)N[C@@H]1CN[C@H](C(=O)Nc2ccccc2F)C1)N[N+](=O)[O-]` it was 13.1 µM; in that of `N=C(NCCCCCC(=O)N[C@@H]1CN[C@H](C(=O)Nc2ccc(F)cc2)C1)N[N+](=O)[O-]`, 87 µM.
In the case of `Cc1ccc(NC(=O)[C@@H]2C[C@H](NC(=O)CCCCCNC(=N)N[N+](=O)[O-])CN2)cc1Cl` it was 2.5 µM; in that of `N=C(NCCCCCC(=O)N[C@@H]1CN[C@H](C(=O)Nc2ccc(Cl)cc2)C1)N[N+](=O)[O-]`, 80 µM; in that of `N=C(NCCCCCC(=O)N[C@@H]1CN[C@H](C(=O)Nc2ccc(F)c(F)c2F)C1)N[N+](=O)[O-]`, 36.2 µM.
As for `N=C(NCCCCCC(=O)N[C@@H]1CN[C@H](C(=O)Nc2ccc(F)c(F)c2)C1)N[N+](=O)[O-]`, the midpoint of inhibition, the IC50, lay at 2.68 µM. Against the preceding compound, the IC50 is about 14-fold lower.
To `N=C(NCCCCCC(=O)N[C@@H]1CN[C@H](C(=O)Nc2ccccc2)C1)N[N+](=O)[O-]` belongs 2.36 µM.
To `N=C(NCCCCCC(=O)N[C@@H]1CN[C@H](C(=O)Nc2cc(Cl)ccc2Cl)C1)N[N+](=O)[O-]` belongs 105 µM; to `N=C(NCCCCCC(=O)N[C@@H]1CN[C@H](C(=O)Nc2cccc([N+](=O)[O-])c2)C1)N[N+](=O)[O-]`, 46 µM.
Compound `N=C(NCCCCCC(=O)N[C@@H]1CN[C@H](C(=O)Nc2ccc([N+](=O)[O-])cc2)C1)N[N+](=O)[O-]` returned an IC50 of 25 µM. This IC50 is about 1.8-fold lower than that of the compound before.
To `Cc1cccc(NC(=O)[C@@H]2C[C@H](NC(=O)CCCCCNC(=N)N[N+](=O)[O-])CN2)c1` belongs 120 µM; to `Cc1ccccc1NC(=O)[C@@H]1C[C@H](NC(=O)CCCCCNC(=N)N[N+](=O)[O-])CN1`, 119 µM.
To `COc1ccc(NC(=O)[C@@H]2C[C@H](NC(=O)CCCCCNC(=N)N[N+](=O)[O-])CN2)cc1` belongs 26.7 µM; to `N=C(NCCCCCC(=O)N[C@@H]1CN[C@H](C(=O)Nc2ccc(Cl)cc2Cl)C1)N[N+](=O)[O-]`, 15.5 µM; to `N=C(NCCCCCC(=O)N[C@@H]1CN[C@H](C(=O)Nc2ccccc2Cl)C1)N[N+](=O)[O-]`, 108 µM.
`N=C(NCCCCCC(=O)N[C@@H]1CN[C@H](C(=O)Nc2ccc(F)cc2F)C1)N[N+](=O)[O-]`: the half-maximal inhibitory concentration (IC50) stood at 139 µM. The IC50 values of the last two compounds are within 1.5-fold of each other.
In turn, `Cc1ccc(NC(=O)[C@@H]2C[C@H](NC(=O)CCCCCNC(=N)N[N+](=O)[O-])CN2)c(C)c1` displayed an IC50 of 120 µM.
Compound `N=C(NCCCCCC(=O)N[C@@H]1CN[C@H](C(=O)NCc2ccccc2)C1)N[N+](=O)[O-]` displayed an IC50 of 43.5 µM.
As to `N=C(NCCCCCC(=O)N[C@@H]1CN[C@H](C(=O)Nc2ccc(Br)cc2)C1)N[N+](=O)[O-]`, the IC50 came out at 74.6 µM.
In the case of `N=C(NCCCCCC(=O)N[C@@H]1CN[C@H](C(=O)Nc2cccc(Cl)c2)C1)N[N+](=O)[O-]` it was 13 µM; in that of `Cc1ccc(NC(=O)[C@@H]2C[C@H](NC(=O)CCCCCNC(=N)N[N+](=O)[O-])CN2)cc1`, 123 µM.
To `N=C(NCCCCCC(=O)N[C@@H]1CN[C@H](C(=O)Nc2cc(F)cc(F)c2)C1)N[N+](=O)[O-]` belongs 11.7 µM; to `CCOc1ccc(NC(=O)[C@@H]2C[C@H](NC(=O)CCCCCNC(=N)N[N+](=O)[O-])CN2)cc1`, 162 µM; to `N=C(NCCC[C@H](N)C(=O)O)N[N+](=O)[O-]` [NITROARGININE], 14.7 µM.

The values are drawn from ChEMBL document CHEMBL1143872, “Design, synthesis, and preliminary evaluation of 4-(6-(3-nitroguanidino)hexanamido)pyrrolidine derivatives as potential iNOS inhibitors” (Bioorg Med Chem, 2008).
